Series [1] relates to Blood. Briefly: Drug uptake in po dosed Wistar rat blood at 6 hrs. It is filed as ADME, organism-based. As to conditions: in vivo; call rule not given here. The method, boiled down:
(§1)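 Overnight-fasted Wistar rats (water allowed) given prodrug 2.5 mg in 0.5 mL saline orally. Blood taken by retro-orbital puncture at intervals over up to 8 h, processed by methanol protein precipitation and centrifugation, and analysed by RP-HPLC for intact prodrug, rhein and boswellic acid, expressed as percent of administered dose.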

For series [2], the system named is Blood. Description: Prodrug conversion in po dosed Wistar rat blood assessed as rhein production from 4 to 7 hrs. To be noted: in vivo. It is filed as ADME, organism-based. The gist of the method:
as §1

The subject of series [3] is Blood. Description: Drug uptake in po dosed Wistar rat blood at 7 hrs. It counts as ADME, organism-based. As to conditions: in vivo. The gist of the method: as §1
A further series has as its system Intestine. Description: Prodrug conversion in rat small intestine homogenate assessed as half life of hydrolysis. It is filed as ADME, tissue-based. To be noted: tissue homogenate. The gist of the method: (§2)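 Prodrug solution in buffer (250 µg/mL) added to rat stomach or small intestinal homogenate pre-equilibrated at 37 ± 0.5 °C. Samples taken at intervals, centrifuged, supernatant filtered and analysed by RP-HPLC at 211 nm for residual prodrug and released rhein/boswellic acid. Rate constant from log residual prodrug vs time slope; triplicate, mean rate constant.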

Series [4] can be described thus: Drug excretion in po dosed Wistar rat feces up to 24 hrs. It is filed as ADME, organism-based. To be noted: faeces, read-out: Drug excretion. The method, boiled down: (§3)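 Wistar rats given prodrug 2.5 mg in 0.5 mL saline orally after overnight fast; urine and feces collected from metabolic cages at intervals over 24 h and pooled. Urine diluted 10-fold and feces 100-fold in phosphate buffer pH 7.4, then analysed by RP-HPLC for intact prodrug, rhein and boswellic acid as percent.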

For a further series, the system named is Stomach. Description: Metabolic stability in rat stomach homogenate. It counts as ADME, tissue-based. To be noted: tissue homogenate. The gist of the method: as §2
Series [5] has as its system Blood. Description: Drug uptake in po dosed Wistar rat blood at 5 hrs. It counts as ADME, organism-based. To be noted: in vivo. The method, boiled down: as §1
Series [6] deals with Blood. Briefly: Drug uptake in po dosed Wistar rat blood at 3 hrs. It is filed as ADME, organism-based. To be noted: in vivo. The method, boiled down:
as §1

Series [7] has as its system Blood. Description: Drug uptake in po dosed Wistar rat blood at 4 hrs. As to conditions: in vivo. It counts as ADME, organism-based. The method, boiled down:
as §1

The nature of series [8]: Drug excretion in po dosed Wistar rat urine assessed as boswellic acid up to 24 hrs. It counts as ADME, organism-based. As to conditions: in vivo. The method, boiled down:
as §3

Series [9] has as its system Blood. Description: Drug uptake in po dosed Wistar rat blood at 2 hrs. It is filed as ADME, organism-based. To be noted: in vivo. The method, boiled down:
as §1

Series [10] in a line: n-Octanol-phosphate buffer partition coefficient, log P of the compound at pH 7.4. It counts as physicochemical. The method, boiled down: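 Partition coefficient measured between n-octanol and phosphate buffer pH 7.4, with concentrations read by UV–visible spectrophotometry.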
The nature of series [11]: Chemical stability of the compound in HCl buffer at pH 1.2. It counts as physicochemical. The gist of the method: (§4)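 Prodrug (10 mg) incubated in aqueous buffer (HCl pH 1.2 or phosphate pH 7.4) at 37 ± 0.5 °C, stirred at 100 rpm; aliquots withdrawn with medium replacement at intervals up to 7 h. Residual prodrug and released rhein/boswellic acid quantified by RP-HPLC at 211 nm. First-order rate constant from slope of log residual prodrug vs time; triplicate, mean taken.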

The nature of series [12]: Prodrug conversion in phosphate buffer assessed as half life of hydrolysis at pH 7.4. It is filed as physicochemical. The method, boiled down:
as §4

A short description of series [13]: Drug excretion in po dosed Wistar rat urine up to 24 hrs. To be noted: read-out: Drug excretion. It counts as ADME, organism-based. The method, boiled down: as §3
Series [14] is described as follows: Drug excretion in po dosed Wistar rat feces assessed as boswellic acid up to 24 hrs. To be noted: in vivo. It counts as ADME, organism-based. The gist of the method:
as §3

The nature of series [15]: Drug excretion in po dosed Wistar rat urine assessed as rhein up to 24 hrs. It is filed as ADME, organism-based. As to conditions: in vivo. The method, boiled down:
as §3

The subject of series [16] is Blood. Briefly: Prodrug conversion in po dosed Wistar rat blood assessed as boswellic acid production from 4 to 7 hrs. It counts as ADME, organism-based. To be noted: in vivo. The gist of the method: as §1
Series [17] in a line: Drug excretion in po dosed Wistar rat feces assessed as rhein up to 24 hrs. It is filed as ADME, organism-based. To be noted: in vivo. The gist of the method:
as §3

The next series has as its system Plasma. Description: Prodrug conversion in 80% human plasma assessed as half life of hydrolysis. It counts as ADME, cell-free. The gist of the method:
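80% human plasma prepared in 0.05 M phosphate buffer pH 7.4; prodrug methanol stock (250 µg/mL) mixed 1:1 with plasma and incubated at 37 ± 0.5 °C over 7 h. At intervals, centrifuged cold, supernatant protein-precipitated with methanol, recentrifuged, filtered and analysed by RP-HPLC for residual prodrug and released rhein/boswellic acid. Rate constant from log residual prodrug vs time; triplicate.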

The structures appear in SMILES notation.

Take `CC1(C)CC[C@]2(C)CC[C@]3(C)C(=CC[C@@H]4[C@@]5(C)CC[C@@H](O)[C@](C)(C(=O)Oc6cccc7c6C(=O)c6c(OC(=O)[C@@]8(C)[C@H](O)CC[C@@]9(C)[C@H]8CC[C@]8(C)[C@@H]9CC=C9[C@@H]%10CC(C)(C)CC[C@]%10(C)CC[C@]98C)cc(C(=O)O)cc6C7=O)[C@@H]5CC[C@]43C)[C@@H]2C1`: the Drug uptake in the series on Blood [1] is on record as 12%; in the series with Blood [3], 3.4%; in the series with Blood [5], 22%; in the series with Blood [6], 70.43%; in the series on Blood [7], 34.5%; in the series with Blood [9] it was 93.6%. In addition, the Drug metabolism result with Blood [2] and in the series on Blood [16] was “Active” in each case. Further, the values for the t1/2 (in the series with Intestine; in series [12]; in the series with Plasma) were 2.672 h, 3.205 h and 3.102 h, respectively. Moreover, the results for the dose excreted at 24 h in series [4] and in [13] were 3.1% and 6.2%, respectively. Further, the Stability result (with Stomach; in series [11]) was “Stable” each time. Also, the Drug excretion in series [8] is 8.9%; in [14], 4.59%; in [15], 7.1%; in [17] it was “Not Active”. In addition, the logD in series [10] came out at 2.57.

In series [10], `O=C(O)c1cc(O)c2c(c1)C(=O)c1cccc(O)c1C2=O` [RHEIN] showed a logD of 0.24.

These data come from ChEMBL document CHEMBL2203279, “Synthesis and pharmacokinetic profile of rhein- boswellic acid conjugate” (Bioorg Med Chem Lett, 2012).
